Test results: ChEMBL document CHEMBL1131182, “Anti-AIDS agents. 34. Synthesis and structure-activity relationships of betulin derivatives as anti-HIV agents” (J Med Chem, 1998)
Values belong to the compound of their own block, whether it stands above or below them.

Tests used:
[1] = tested on: H9; experiment: Anti-HIV activity against acutely infected H9 lymphocytes. Activity expressed as concentration of compound toxic to 50% of mock-infected H9 cells.; assay type: functional, cell-based; conditions: Homo sapiens
In short: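 Uninfected H9 cells were exposed to DMSO-dissolved samples (screen 100, 20, 4, 0.8 µg/mL final) for 4 days at 37 °C, 5% CO2. Remaining cells were counted with a counter against medium-only controls. IC50 is the concentration toxic to 50% of mock-infected cells; at least two experiments averaged.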

[2] = Therapeutic Index is the […] of the IC50 to that of EC50; assay type: cell-based; conditions: human, H9 cells; read-out: TI
[3] = tested on: H9; experiment: Anti-HIV activity against acutely infected H9 lymphocytes. Activity expressed as concentration of compound able to suppress HIV replication by 50%.; assay type: functional, cell-based; conditions: Homo sapiens
In short: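 H9 cells (RPMI 1640, 10% FCS, L-glutamine, 37 °C, 5% CO2, log phase) infected 1 h with HIV-1 IIIB at MOI 0.1-0.01, washed and plated at 4 × 10^5 cells/mL with DMSO-dissolved samples (screen 100, 20, 4, 0.8 µg/mL final, further dilutions for actives). After 4 days, supernatant p24 was measured by antigen-capture ELISA against a standard curve. EC50 is 50% suppression of replication; at least two experiments averaged.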

SMILES: C=C(C)[C@@H]1CC[C@]2(CO)CC[C@]3(C)[C@H](CC[C@@H]4[C@@]5(C)CC[C@@H](O)C(C)(C)[C@@H]5CC[C@]43C)[C@@H]12 [3-EPI-BETULIN]
IC50 [1]: 12.3 µM
selectivity ratio [2]: 3.4
EC50 [3]: 3.62 µM

SMILES: C=C(C)[C@@H]1CC[C@]2(COC(=O)CC(C)(C)CC(=O)O)CC[C@]3(C)[C@H](CC[C@@H]4[C@@]5(C)CC[C@H](OC(=O)CC(C)(C)CC(=O)O)C(C)(C)[C@@H]5CC[C@]43C)[C@@H]12
selectivity ratio [2]: 21500

SMILES: CCC(C)(CC(=O)O)CC(=O)OC[C@]12CC[C@@H](C(C)C)[C@@H]1[C@H]1CC[C@@H]3[C@@]4(C)CC[C@H](OC(=O)CC(C)(CC)CC(=O)O)C(C)(C)[C@@H]4CC[C@@]3(C)[C@]1(C)CC2 (stereo partly specified)
selectivity ratio [2]: 248

SMILES: CC(C)[C@@H]1CC[C@]2(COC(=O)CC3(CC(=O)O)CCCC3)CC[C@]3(C)[C@H](CC[C@@H]4[C@@]5(C)CC[C@H](OC(=O)CC6(CC(=O)O)CCCC6)C(C)(C)[C@@H]5CC[C@]43C)[C@@H]12
selectivity ratio [2]: 37

EC50 [3]: < 0.00035 µM
SMILES: C=C(C)[C@@H]1CC[C@]2(C(=O)O)CC[C@]3(C)[C@H](CC[C@@H]4[C@@]5(C)CC[C@H](OC(=O)CC(C)(C)C(=O)O)C(C)(C)[C@@H]5CC[C@]43C)[C@@H]12 [BEVIRIMAT]
IC50 [1]: > 7 µM
selectivity ratio [2]: > 20000

EC50 [3]: 2.1 µM
SMILES: C=C(C)[C@@H]1CC[C@]2(COC(=O)CC3(CC(=O)O)CCCC3)CC[C@]3(C)[C@H](CC[C@@H]4[C@@]5(C)CC[C@H](O)C(C)(C)[C@@H]5CC[C@]43C)[C@@H]12
IC50 [1]: 13.3 µM
selectivity ratio [2]: 6.1

EC50 [3]: 0.059 µM
SMILES: CC(CC(=O)O)CC(=O)OC[C@]12CC[C@@H](C(C)C)[C@@H]1[C@H]1CC[C@@H]3[C@@]4(C)CC[C@H](OC(=O)CC(C)CC(=O)O)C(C)(C)[C@@H]4CC[C@@]3(C)[C@]1(C)CC2 (stereo partly specified)
IC50 [1]: 19.2 µM
selectivity ratio [2]: 325

SMILES: C=C(C)[C@@H]1CC[C@]2(COC(=O)CC(C)(CC)CC(=O)O)CC[C@]3(C)[C@H](CC[C@@H]4[C@@]5(C)CC[C@H](OC(=O)CC(C)(CC)CC(=O)O)C(C)(C)[C@@H]5CC[C@]43C)[C@@H]12 (stereo partly specified)
selectivity ratio [2]: 3480

EC50 [3]: 4.81 µM
SMILES: C=C(C)[C@@H]1CC[C@]2(CNC(=O)CC3(CC(=O)O)CCCC3)CC[C@]3(C)[C@H](CC[C@@H]4[C@@]5(C)CC[C@H](NC(=O)CC6(CC(=O)O)CCCC6)C(C)(C)[C@@H]5CC[C@]43C)[C@@H]12
IC50 [1]: 15 µM
selectivity ratio [2]: 3.1

SMILES: CC(C)[C@@H]1CC[C@]2(COC(=O)CC(C)(C)CC(=O)O)CC[C@]3(C)[C@H](CC[C@@H]4[C@@]5(C)CC[C@H](OC(=O)CC(C)(C)CC(=O)O)C(C)(C)[C@@H]5CC[C@]43C)[C@@H]12
selectivity ratio [2]: 2250

EC50 [3]: 2.98 µM
SMILES: C=C(C)[C@@H]1CC[C@]2(COC(=O)C34CC5CC(CC(C5)C3)C4)CC[C@]3(C)[C@H](CC[C@@H]4[C@@]5(C)CC[C@H](OC(=O)CC(C)(C)CC(=O)O)C(C)(C)[C@@H]5CC[C@]43C)[C@@H]12
IC50 [1]: > 134 µM
selectivity ratio [2]: > 44.8

SMILES: C=C(C)[C@@H]1CC[C@]2(COC(=O)CC(C)(C)CC(=O)O)CC[C@]3(C)[C@H](CC[C@@H]4[C@@]5(C)CC=CC(C)(C)[C@@H]5CC[C@]43C)[C@@H]12
selectivity ratio [2]: 5.2

SMILES: C=C(C)[C@@H]1CC[C@]2(COC(C)=O)CC[C@]3(C)[C@H](CC[C@@H]4[C@@]5(C)CC[C@H](OC(C)=O)C(C)(C)[C@@H]5CC[C@]43C)[C@@H]12 [BETULIN DIACETATE]
IC50 [1]: > 190 µM
selectivity ratio [2]: < 1
EC50 [3]: > 190 µM

SMILES: C=C(C)[C@@H]1CC[C@]2(COC(=O)CC(C)(C)CC(=O)O)CC[C@]3(C)[C@H](CC[C@@H]4[C@@]5(C)CC[C@H](O)C(C)(C)[C@@H]5CC[C@]43C)[C@@H]12
selectivity ratio [2]: 7.8

EC50 [3]: 8.5 µM
SMILES: C=C(C)[C@@H]1CC[C@]2(COC(=O)CC3(CC(=O)O)CCCC3)CC[C@]3(C)[C@H](CC[C@@H]4[C@@]5(C)CC=CC(C)(C)[C@@H]5CC[C@]43C)[C@@H]12
IC50 [1]: 36.2 µM
selectivity ratio [2]: 4.3

EC50 [3]: 0.0054 µM
SMILES: C=C(COC(=O)CC1(CC(=O)O)CCCC1)[C@@H]1CC[C@]2(COC(=O)CC3(CC(=O)O)CCCC3)CC[C@]3(C)[C@H](CC[C@@H]4[C@@]5(C)CC[C@H](OC(=O)CC6(CC(=O)O)CCCC6)C(C)(C)[C@@H]5CC[C@]43C)[C@@H]12
IC50 [1]: 6.99 µM
selectivity ratio [2]: 1190

SMILES: C=C(C)[C@@H]1CC[C@]2(C=O)CC[C@]3(C)[C@H](CC[C@@H]4[C@@]5(C)CCC(=O)C(C)(C)[C@@H]5CC[C@]43C)[C@@H]12 [BETULONAL]
IC50 [1]: 49 µM
selectivity ratio [2]: 1.1
EC50 [3]: 45.6 µM

EC50 [3]: 4.3 µM
SMILES: C=C(C)[C@@H]1CC[C@]2(COC(=O)CC3(CC(=O)O)CCCC3)CC[C@]3(C)[C@H](CC[C@@H]4[C@@]5(C)CCC(=O)C(C)(C)[C@@H]5CC[C@]43C)[C@@H]12
IC50 [1]: 12.8 µM
selectivity ratio [2]: 3

SMILES: C=C(C)[C@@H]1CC[C@]2(COC(=O)CC(C)(C)CC(=O)O)CC[C@]3(C)[C@H](CC[C@@H]4[C@@]5(C)CC[C@@H](OC(=O)CC(C)(C)CC(=O)O)C(C)(C)[C@@H]5CC[C@]43C)[C@@H]12
IC50 [1]: 33.6 µM
selectivity ratio [2]: < 2.4
EC50 [3]: > 13.8 µM

SMILES: C=C(C)[C@@H]1CC[C@]2(C(=O)O)CC[C@]3(C)[C@H](CC[C@@H]4[C@@]5(C)CC[C@H](OC(=O)COCC(=O)O)C(C)(C)[C@@H]5CC[C@]43C)[C@@H]12
selectivity ratio [2]: 1170

EC50 [3]: 1.6 µM
SMILES: CC(C)[C@@H]1CC[C@]2(COC(=O)CCCC(=O)O)CC[C@]3(C)[C@H](CC[C@@H]4[C@@]5(C)CC[C@H](OC(=O)CCCC(=O)O)C(C)(C)[C@@H]5CC[C@]43C)[C@@H]12
IC50 [1]: 26.3 µM
selectivity ratio [2]: 17

EC50 [3]: 0.57 µM
SMILES: C=C(C)[C@@H]1CC[C@]2(CNC(=O)CC(C)(C)CC(=O)O)CC[C@]3(C)[C@H](CC[C@@H]4[C@@]5(C)CC[C@H](NC(=O)CC(C)(C)CC(=O)O)C(C)(C)[C@@H]5CC[C@]43C)[C@@H]12
IC50 [1]: 20.6 µM
selectivity ratio [2]: 36.6

SMILES: C=C(C)[C@@H]1CC[C@]2(COC(=O)CC3(CC(=O)O)CCCC3)CC[C@]3(C)[C@H](CC[C@@H]4[C@@]5(C)CC[C@H](OC(=O)CC6(CC(=O)O)CCCC6)C(C)(C)[C@@H]5CC[C@]43C)[C@@H]12
selectivity ratio [2]: 267

EC50 [3]: 4.7 µM
SMILES: CC(C)[C@@H]1CC[C@]2(COC(=O)CCC(=O)O)CC[C@]3(C)[C@H](CC[C@@H]4[C@@]5(C)CC[C@H](OC(=O)CCC(=O)O)C(C)(C)[C@@H]5CC[C@]43C)[C@@H]12
IC50 [1]: 28.8 µM
selectivity ratio [2]: 6.2

SMILES: C=C(C)[C@@H]1CC[C@]2(COC(=O)CC(C)(C)CC(=O)O)CC[C@]3(C)[C@H](CC[C@@H]4[C@@]5(C)CCC(=O)C(C)(C)[C@@H]5CC[C@]43C)[C@@H]12
selectivity ratio [2]: 2.9

SMILES: C=C(CO)[C@@H]1CC[C@]2(CO)CC[C@]3(C)[C@H](CC[C@@H]4[C@@]5(C)CC[C@H](O)C(C)(C)[C@@H]5CC[C@]43C)[C@@H]12 [30-HYDROXY-BETULIN]
IC50 [1]: > 140 µM
selectivity ratio [2]: 2.8
EC50 [3]: 50.8 µM

SMILES: C=C(C)[C@@H]1CC[C@]2(C(=O)O)CC[C@]3(C)[C@H](CC[C@@H]4[C@@]5(C)CC[C@H](OC(=O)C(C)(C)CC(=O)O)C(C)(C)[C@@H]5CC[C@]43C)[C@@H]12
selectivity ratio [2]: 5.9

EC50 [3]: 10.2 µM
SMILES: C=C(COC(C)=O)[C@@H]1CC[C@]2(COC(C)=O)CC[C@]3(C)[C@H](CC[C@@H]4[C@@]5(C)CC[C@H](OC(C)=O)C(C)(C)[C@@H]5CC[C@]43C)[C@@H]12
IC50 [1]: 25 µM
selectivity ratio [2]: 2.5

SMILES: C=C(C)[C@@H]1CC[C@]2(CO)CC[C@]3(C)[C@H](CC[C@@H]4[C@@]5(C)CC[C@H](O)C(C)(C)[C@@H]5CC[C@]43C)[C@@H]12 [BETULIN]
selectivity ratio [2]: 1.9

EC50 [3]: 0.0039 µM
SMILES: C=C(C)[C@@H]1CC[C@]2(COC(=O)CC(C)CC(=O)O)CC[C@]3(C)[C@H](CC[C@@H]4[C@@]5(C)CC[C@H](OC(=O)CC(C)CC(=O)O)C(C)(C)[C@@H]5CC[C@]43C)[C@@H]12 (stereo partly specified)
IC50 [1]: 20.7 µM
selectivity ratio [2]: 5310

EC50 [3]: 4.57 µM
SMILES: C=C(C)[C@@H]1CC[C@]2(/C=N/OC(=O)CC(C)(C)CC(=O)O)CC[C@]3(C)[C@H](CC[C@@H]4[C@@]5(C)CC/C(=N\OC(=O)CC(C)(C)CC(=O)O)C(C)(C)[C@@H]5CC[C@]43C)[C@@H]12
IC50 [1]: 15.4 µM
selectivity ratio [2]: 3.4

SMILES: C=C(C)[C@@H]1CC[C@]2(COC(=O)CCC(=O)O)CC[C@]3(C)[C@H](CC[C@@H]4[C@@]5(C)CC[C@H](OC(=O)CCC(=O)O)C(C)(C)[C@@H]5CC[C@]43C)[C@@H]12
IC50 [1]: 35.3 µM
selectivity ratio [2]: 9.3
EC50 [3]: 3.8 µM

SMILES: C=C(C)[C@@H]1CC[C@]2(/C=N/O)CC[C@]3(C)[C@H](CC[C@@H]4[C@@]5(C)CC/C(=N\O)C(C)(C)[C@@H]5CC[C@]43C)[C@@H]12 [BETULIN-3,28-DIOXIME]
IC50 [1]: 5.47 µM
selectivity ratio [2]: 5.1
EC50 [3]: 1.07 µM

SMILES: C=C(C)[C@@H]1CC[C@]2(CO)CC[C@]3(C)[C@H](CC[C@@H]4[C@@]5(C)CC=CC(C)(C)[C@@H]5CC[C@]43C)[C@@H]12
selectivity ratio [2]: 2.7
